# Source: PubChem BioAssay
# Shown are actives, neighbours in structure and some others; about 2.9% of the full set was active somewhere.
# C2C12 statin: protects C2C12 myotubes from simvastatin toxicity. ATP luminescence, 48 h; scaled: DMSO 0, geranylgeraniol control 100. 330,000 compounds, 0.78% hits. AID 602340. rescue of ATP level, % at 7.49 µM;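 active means mean ATP rescue above about 67%, or every replicate alone reaching that limit, limit read from the data, passing the limit was not always enough; inconclusive means no clear call, values can overlap the other calls; inactive means mean under the limit and some replicate under it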;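 further: myotubes were challenged with 10 µM simvastatin during compound exposure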
# SIRT5 block: inhibitors of human sirtuin-5 desuccinylase; AID 652115; inhibition, % at 15 µM; Q9NXA8; 330,000 compounds, 1.1% hits; Purified SirT5, succinyl-peptide AMC, trypsin-coupled fluorescence; in the data active means inhibition above about 15%; inconclusive means no clear call, values can overlap the other calls
# Target sequence (Q9NXA8 whole entry, looked up): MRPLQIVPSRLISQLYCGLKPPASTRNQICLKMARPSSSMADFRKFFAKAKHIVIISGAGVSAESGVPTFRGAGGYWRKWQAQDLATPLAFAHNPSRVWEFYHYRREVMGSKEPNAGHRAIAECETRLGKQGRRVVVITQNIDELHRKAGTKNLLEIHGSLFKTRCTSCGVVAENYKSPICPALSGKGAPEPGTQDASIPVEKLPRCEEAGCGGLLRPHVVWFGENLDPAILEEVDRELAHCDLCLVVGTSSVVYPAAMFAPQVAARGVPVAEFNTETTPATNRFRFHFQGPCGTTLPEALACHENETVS
# DENV2 CPE rescue: inhibitors of DENV2 cytopathic effect; 350,000 compounds, 1.7% hits; CPE inhibition, % at 9.99 µM; AID 651640; DENV2-infected cells, cytopathic effect rescue, plate reader; in the data active means CPE inhibition above about 20%, passing the limit was not always enough; inconclusive means no clear call, values can overlap the other calls; tested in BHK-21 cells;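 further: 0% = median of neutral control wells and 100% = median of positive control wells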
# PGC1a acetyl inh: lowers PGC1a acetylation signal in U2OS cells. inhibition, % at 15.6 µM. 350,000 compounds, 0.17% hits. AlphaScreen anti-acetyl-lysine; with virally co-expressed GCN5 acetyltransferase;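 active means every replicate shows inhibition of at least 40%; inconclusive means mean inhibition at least 40% but some replicate below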;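 further: 0% = neutral control wells and 100% = positive control wells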
# S100A4 MyoIIA: inhibitors of human S100A4 binding to myosin IIA peptide; S100A4/TAMRA-MyoIIA peptide fluorescence polarization; AID 652163; inhibition, % at 10.7 µM; 360,000 compounds, 0.14% hits;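 active means mean inhibition of at least 70% across replicates, with every replicate also reaching that level; inconclusive means mean inhibition reaches 70% but some replicates fall short; inactive means mean inhibition below 70%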
# Target sequence (P26447 whole entry, looked up): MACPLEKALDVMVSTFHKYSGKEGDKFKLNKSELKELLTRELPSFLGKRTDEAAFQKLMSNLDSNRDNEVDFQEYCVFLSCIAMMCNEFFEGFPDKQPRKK
#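 Material: S100A4 monomer protein | Medium: HEPES pH 7.2 with CaCl2, KCl, NaCl, DTT, Triton | Reagent: Labelled myosin peptide probe, 5 nM | Doses: One dose per compound | Times: 5 min incubation before reading | Benchmarks: Neutral control DMSO, positive control TFP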
# Active calls of the source: *; u = inconclusive; x = not tested or not shown.
SMILES,C2C12 statin,SIRT5 block,DENV2 CPE rescue,PGC1a acetyl inh,S100A4 MyoIIA
COc1ccc(S(=O)(=O)Nc2ccc3c(c2)CC(=O)N([C@H](C)CO)C[C@H](C)[C@@H](CN(C)CC2CC2)O3)cc1,5,6,-6,28,118*
CO[C@@H]1CN(C)C(=O)c2ccc(NC(=O)NC(C)C)cc2OC[C@H](C)N(C(=O)CC2CC2)C[C@H]1C,0,-2,32*,11,9
COc1ccc2nc(SC(C)C(=O)NC3CCCC3)[nH]c2c1 (centres undefined),-6,-2,64*,x,-4
COc1ccc(C)cc1NC(=O)c1ccc2c(c1)OCO2,6,x,x,-5,x
CC(CCc1ccccc1)NC(=O)CN1CCN(Cc2ccccc2)C1=O (centres undefined),0,x,x,-4,x
CCC(=O)N1[C@@H](CO)[C@H](c2ccccc2)C12CN(C(=O)c1cnccn1)C2,x,-2,13,6,7
O=C(NCCN1CCOCC1)[C@@]1(CCS(=O)(=O)c2ccccc2)N=C(c2ccc(OCCCO)cc2)O[C@H]1c1ccccc1,x,-1,-6,x,-2
COC(=O)C1(C(=O)OC)c2ncccc2N(S(=O)(=O)c2ccc(C)cc2)C1CC(=O)c1ccccc1 (centres undefined),x,-2,21*,x,-7
C[C@H]1CN([C@@H](C)CO)C(=O)c2cc(NC(=O)CCCN(C)C)ccc2O[C@H]1CN(C)C(=O)Nc1ccc(F)cc1,-45,x,-7,-3,7
C[C@H]1CN([C@@H](C)CO)C(=O)c2cc(NC(=O)C3CCCCC3)ccc2O[C@@H]1CN(C)Cc1ccc(C(F)(F)F)cc1,x,5,-14,-11,1
N#C[C@H]1[C@H](c2ccccc2)[C@@H](CO)N1C(=O)Cc1ccccc1,15,x,-4,-5,3
CCN(CC)CCNC(=O)c1ccc(NC(=O)Cc2ccc(OC)c(S(=O)(=O)N3CCOCC3)c2)cc1,8,4,40*,x,-20
CO[C@@H]1CN(C)C(=O)c2cc(NS(=O)(=O)CC(F)(F)F)ccc2OC[C@@H](C)N(C)C[C@H]1C,-3,0,1,x,106*
COc1cc(SC)ccc1C(=O)Nc1cccc(S(=O)(=O)NC2=NCCC2)c1,-5,15*,u,-4,5
O=C(Oc1ccccc1)c1ccccc1C(=O)Oc1ccccc1,6,-3,27*,-9,-8
CN1C(=O)c2cc(NC(=O)c3ccccc3)ccc2OC[C@H]2O[C@H](CC(=O)NC3CCCC3)CC[C@H]21,35,-5,-4,1,0
Cc1ccc2oc3c(c(=O)c2c1)C(c1cccc(Cl)c1)N(CCCN1CCOCC1)C3=O (centres undefined),16,x,55*,-4,-1
CCN(CC)CCCn1c2c(c(SCC(=O)Nc3cc(C)cc(C)c3)nc1=O)CCC2,7,-2,22*,x,-4
CCCCN1C(=O)C(CC(=O)NCC2CCCCC2)CC(C(=O)N(C)C)=C1C (centres undefined),-4,-5,9,-1,-1
CCOc1ccc(-c2noc(CCC(=O)NC)n2)cc1OCC,95*,x,x,6,x
O=C(O)CCNc1nc(C(F)(F)F)nc2ccccc12,x,48*,-9,-4,1
CC(=O)Oc1ccc(-c2csnn2)cc1,7,x,x,95*,x
COc1ccc(-c2ccc([C@H]3[C@H]4CN(C(=O)NC(C)C)CC(=O)N4[C@H]3CO)cc2)cc1,x,2,-5,-2,31
Cc1ccc(CCC(=O)Nc2ccc(Cl)cc2)o1,-11,-7,16,72*,0
O=C(O)c1ccc(NC2=C/C(=N/S(=O)(=O)c3cccs3)c3ccccc3C2=O)cc1,-9,20*,u,9,12
COc1ccc(Cn2c(CCC(=O)N3CCN(c4ccccn4)CC3)nc3ncccc3c2=O)cc1,88*,x,x,19,x
